Values belong to the molecule of their own block, whether it stands above or below them.
Legend:
Cia1 = conditions: via C-terminal tryptophan; ref [26]; cited from earlier work
HsCia2a = test: Affinity copurification of HsCia1 with HsCia2a; format: binding, Homo sapiens; conditions: strep-tagged HsCia1 bait, HsCia2a prey
Outline: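 Recombinant human Cia1, wild-type or R65A variant, carries the strep tag as bait. Human Cia2a is the prey. Copurified proteins are compared between the two bait forms. Uncropped gels, including input samples and controls, accompany the analysis.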

[1] = Melting temperature by Thermofluor; format: physicochemical, Homo sapiens; conditions: R65W vs WT HsCia1
CtCia1-Cia2 = test: Affinity copurification of ScMet18 with CtCia1-Cia2; format: binding, Chaetomium thermophilum

Molecule: Viperin: CIA client
- binding to Cia1 (Cia1): binds Cia1 via Viperin’s C-terminal tryptophan

Molecule: Hs R65WCia1: human Cia1 pathogenic variant implicated in a fatal neuromuscular disorder
- interaction with HsCia2a (HsCia2a): strongly disrupted
- thermostability of HsCia1 [1]: without impacting Cia1’s thermostability
- thermostability of HsCia1 ([1]; listed as R65W HsCia1): did not affect the stability of HsCia1 in vitro

- binding to CtCia1-Cia2 (CtCia1-Cia2): can bind to CtCia1-Cia2
B1: ScMet18: S. cerevisiae Met18 with N-terminal His6-SUMO tag (protein)
chain: MTPDELNSAVVTFMANLNIDDSKANETASTVTDSIVHRSIKLLEVVVALKDYFLSENEVERKKALTCLTTILAKTPKDHLSKNECSVIFQFYQSKLDDQALAKEVLEGFAALAPMKYVSINEIAQLLRLLLDNYQQGQHLASTRLWPFKILRKIFDRFFVNGSSTEQVKRINDLFIETFLHVANGEKDPRNLLLSFALNKSITSSLQNVENFKEDLFDVLFCYFPITFKPPKHDPYKISNQDLKTALRSAITATPLFAEDAYSNLLDKLTASSPVVKNDTLLTLLECVRKFGGSSILENWTLLWNALKFEIMQNSEGNENTLLNPYNKDQQSDDVGQYTNYDACLKIINLMALQLYNFDKVSFEKFFTHVLDELKPNFKYEKDLKQTCQILSAIGSGNVEIFNKVISSTFPLFLINTSEVAKLKLLIMNFSFFVDSYIDLFGRTSKESLGTPVPNNKMAEYKDEIIMILSMALTRSSKAEVTIRTLSVIQFTKMIKMKGFLTPEEVSLIIQYFTEEILTDNNKNIYYACLEGLKTISEIYEDLVFEISLKKLLDLLPDCFEEKIRVNDEENIHIETILKIILDFTTSRHILVKESITFLATKLNRVAKISKSREYCFLLISTIYSLFNNNNQNENVLNEEDALALKNAIEPKLFEIITQESAIVSDNYNLTLLSNVLFFTNLKIPQAAHQEELDRYNELFISEGKIRILDTPNVLAISYAKILSALNKNCQFPQKFTVLFGTVQLLKKHAPRMTETEKLGYLELLLVLSNKFVSEKDVIGLFDWKDLSVINLEVMVWLTKGLIMQNSLESSEIAKKFIDLLSNEEIGSLVSKLFEVFVMDISSLKKFKGISWNNNVKILYKQKFFGDIFQTLVSNYKNTVDMTIKCNYLTALSLVLKHTPSQSVGPFINDLFPLLLQALDMPDPEVRVSALETLKDTTDKHHTLITEHVSTIVPLLLSLSLPHKYNSVSVRLIALQLLEMITTVVPLNYCLSYQDDVLSALIPVLSDKKRIIRKQCVDTRQVYYELGQIPFE
modifications: left off: His6, N-terminal, state not stated | SUMO, N-terminal, state not stated

Reference: publication PMC11974842 (bioRxiv, 2025)
